# Measurements taken from the M2OR odorant receptor database.
# Columns and labels:
# Settings in all cases: stereoisomer not certain
# UniProt L7MU75 = biological target: T1, UniProt L7MU75
# T1 sequence (whole entry): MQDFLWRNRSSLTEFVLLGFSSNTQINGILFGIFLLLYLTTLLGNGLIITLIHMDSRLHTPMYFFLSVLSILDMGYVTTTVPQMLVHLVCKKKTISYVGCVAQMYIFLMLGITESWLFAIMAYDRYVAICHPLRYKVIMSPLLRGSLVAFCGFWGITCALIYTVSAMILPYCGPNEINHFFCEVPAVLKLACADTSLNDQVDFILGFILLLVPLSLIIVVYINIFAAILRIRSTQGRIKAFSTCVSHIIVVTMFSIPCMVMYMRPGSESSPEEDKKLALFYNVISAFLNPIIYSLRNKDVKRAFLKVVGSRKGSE
# Procedure, shortened: (§1)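 Whether a receptor–molecule pair is responsive (active) rests on the original authors' judgment that its measured signal was statistically different from baseline. Pairs without that judgment are non-responsive (inactive). Sources used varied assay methods, commonly transient luciferase assays in mammalian cell lines.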
# UniProt L7N0P5 = biological target: T2, UniProt L7N0P5
# T2 sequence (whole entry): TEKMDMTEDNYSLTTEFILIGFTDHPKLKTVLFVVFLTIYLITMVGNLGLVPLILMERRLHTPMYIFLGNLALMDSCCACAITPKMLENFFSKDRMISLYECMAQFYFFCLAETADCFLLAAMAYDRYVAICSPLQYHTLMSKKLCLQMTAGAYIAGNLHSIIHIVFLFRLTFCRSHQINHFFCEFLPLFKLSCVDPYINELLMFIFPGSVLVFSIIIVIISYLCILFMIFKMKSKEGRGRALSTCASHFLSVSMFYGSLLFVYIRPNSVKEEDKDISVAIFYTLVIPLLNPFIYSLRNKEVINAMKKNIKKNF
# Procedure, shortened: as §1
# UniProt L7N210 = biological target: T3, UniProt L7N210
# T3 sequence (whole entry): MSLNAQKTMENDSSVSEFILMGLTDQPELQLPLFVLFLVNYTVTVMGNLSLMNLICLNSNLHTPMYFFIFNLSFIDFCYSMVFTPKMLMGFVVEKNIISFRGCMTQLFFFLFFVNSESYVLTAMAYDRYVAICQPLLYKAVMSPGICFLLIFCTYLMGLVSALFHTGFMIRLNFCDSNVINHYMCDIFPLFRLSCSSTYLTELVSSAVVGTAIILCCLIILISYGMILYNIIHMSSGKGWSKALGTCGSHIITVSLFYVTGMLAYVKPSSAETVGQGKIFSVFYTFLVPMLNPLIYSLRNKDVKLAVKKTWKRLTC
# Procedure, shortened: as §1
# UniProt Q3KPB0 = biological target: T4, UniProt Q3KPB0
# T4 sequence (whole entry): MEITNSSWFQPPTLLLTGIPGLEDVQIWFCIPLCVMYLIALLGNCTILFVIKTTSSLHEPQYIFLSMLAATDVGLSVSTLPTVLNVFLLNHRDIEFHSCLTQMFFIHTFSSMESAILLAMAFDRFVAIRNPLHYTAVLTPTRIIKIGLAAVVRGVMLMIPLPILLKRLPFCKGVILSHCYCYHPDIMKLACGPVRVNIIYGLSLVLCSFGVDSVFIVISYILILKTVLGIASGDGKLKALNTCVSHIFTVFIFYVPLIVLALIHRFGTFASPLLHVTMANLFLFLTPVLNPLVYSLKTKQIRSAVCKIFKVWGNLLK
# Procedure, shortened: as §1
# UniProt Q3U0P3 = biological target: T5, UniProt Q3U0P3
# T5 sequence (whole entry): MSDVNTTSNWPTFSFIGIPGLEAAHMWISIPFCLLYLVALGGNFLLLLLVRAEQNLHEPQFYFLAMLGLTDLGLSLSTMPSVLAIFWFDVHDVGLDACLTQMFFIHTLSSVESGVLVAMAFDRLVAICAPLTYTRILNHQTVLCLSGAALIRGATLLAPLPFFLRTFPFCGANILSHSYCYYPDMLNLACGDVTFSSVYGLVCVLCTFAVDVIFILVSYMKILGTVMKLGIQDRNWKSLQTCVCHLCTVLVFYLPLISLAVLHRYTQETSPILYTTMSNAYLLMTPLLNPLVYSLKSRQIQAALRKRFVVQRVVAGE
# Procedure, shortened: as §1
# UniProt Q7TQU8 = biological target: T6, UniProt Q7TQU8
# T6 sequence (whole entry): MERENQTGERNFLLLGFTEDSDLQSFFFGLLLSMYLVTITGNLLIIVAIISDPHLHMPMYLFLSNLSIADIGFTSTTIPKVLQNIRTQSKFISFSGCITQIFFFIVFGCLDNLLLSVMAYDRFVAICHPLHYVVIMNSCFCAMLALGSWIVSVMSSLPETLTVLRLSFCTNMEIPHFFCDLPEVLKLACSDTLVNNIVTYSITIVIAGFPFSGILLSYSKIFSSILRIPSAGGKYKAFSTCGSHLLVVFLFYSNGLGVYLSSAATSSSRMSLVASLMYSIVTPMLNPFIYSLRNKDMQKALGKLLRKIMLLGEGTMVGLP
# Procedure, shortened: as §1
# UniProt L7N1Y8 = biological target: UniProt L7N1Y8
# Sequence of UniProt L7N1Y8 (L7N1Y8 as listed by the source): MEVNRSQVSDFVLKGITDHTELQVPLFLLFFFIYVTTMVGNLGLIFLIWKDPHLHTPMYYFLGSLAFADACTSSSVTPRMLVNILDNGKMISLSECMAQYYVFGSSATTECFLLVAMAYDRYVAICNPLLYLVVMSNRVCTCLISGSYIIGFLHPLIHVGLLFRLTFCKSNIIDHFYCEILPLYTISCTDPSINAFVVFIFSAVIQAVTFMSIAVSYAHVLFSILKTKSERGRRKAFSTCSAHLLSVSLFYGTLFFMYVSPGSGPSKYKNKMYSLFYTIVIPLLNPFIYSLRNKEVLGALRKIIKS
# Procedure, shortened: as §1
# UniProt Q7TQV4 = biological target: T7, UniProt Q7TQV4
# T7 sequence (whole entry): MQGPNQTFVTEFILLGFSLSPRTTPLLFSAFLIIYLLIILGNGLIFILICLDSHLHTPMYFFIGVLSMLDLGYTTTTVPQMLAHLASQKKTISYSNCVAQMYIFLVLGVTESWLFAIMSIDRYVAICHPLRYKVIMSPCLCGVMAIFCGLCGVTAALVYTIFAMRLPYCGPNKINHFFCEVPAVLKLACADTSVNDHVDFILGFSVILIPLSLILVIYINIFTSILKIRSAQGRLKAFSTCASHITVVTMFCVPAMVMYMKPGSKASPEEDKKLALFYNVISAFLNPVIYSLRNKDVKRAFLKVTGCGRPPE
# Procedure, shortened: as §1
# 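Also: active if original authors judged signal statistically different from baseline.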
compound,measurement,setting,value
COc1cnccn1,odorant receptor agonist call,UniProt L7MU75,inactive
same,odorant receptor agonist call,UniProt L7N0P5,active
same,odorant receptor agonist call,UniProt L7N210,inactive
same,odorant receptor agonist call,UniProt Q3KPB0,inactive
same,odorant receptor agonist call,UniProt Q3U0P3,inactive
same,odorant receptor agonist call,UniProt Q7TQU8,inactive
CCCCCC(C)(C)O,odorant receptor agonist call,UniProt L7MU75,inactive
CNc1ccccc1C(=O)OC,odorant receptor agonist call,UniProt L7MU75,inactive
same,odorant receptor agonist call,UniProt L7N210,active
same,odorant receptor agonist call,UniProt Q3KPB0,inactive
same,odorant receptor agonist call,UniProt Q3U0P3,inactive
same,odorant receptor agonist call,UniProt Q7TQU8,inactive
Cc1ccc(C(C)C)cc1,odorant receptor agonist call,UniProt L7MU75,inactive
same,odorant receptor agonist call,UniProt L7N210,inactive
same,odorant receptor agonist call,UniProt Q3KPB0,inactive
same,odorant receptor agonist call,UniProt Q3U0P3,inactive
same,odorant receptor agonist call,UniProt Q7TQU8,inactive
COc1nccnc1C(C)C,odorant receptor agonist call,UniProt L7MU75,inactive
same,odorant receptor agonist call,UniProt L7N0P5,active
same,odorant receptor agonist call,UniProt L7N210,inactive
same,odorant receptor agonist call,UniProt Q3KPB0,inactive
same,odorant receptor agonist call,UniProt Q3U0P3,inactive
same,odorant receptor agonist call,UniProt Q7TQU8,inactive
CCCC(=O)OC,odorant receptor agonist call,UniProt L7MU75,inactive
CCCCOC(=O)CCC,odorant receptor agonist call,UniProt L7MU75,inactive
CC1=CCC2CC1C2(C)C (stereo not given),odorant receptor agonist call,UniProt L7MU75,inactive
CCC(=O)OC(C)(C)C,odorant receptor agonist call,UniProt L7MU75,inactive
CCOc1ccccc1,odorant receptor agonist call,UniProt L7MU75,inactive
CCC=O,odorant receptor agonist call,UniProt L7MU75,inactive
CC(O)c1ccccc1 (stereo not given),odorant receptor agonist call,UniProt L7MU75,inactive
CCCCOC,odorant receptor agonist call,UniProt L7MU75,inactive
CCCCCCC(C)O (stereo not given),odorant receptor agonist call,UniProt L7MU75,inactive
same,odorant receptor agonist call,UniProt L7N210,active
same,odorant receptor agonist call,UniProt Q3KPB0,inactive
same,odorant receptor agonist call,UniProt Q3U0P3,inactive
same,odorant receptor agonist call,UniProt Q7TQU8,inactive
C=CCCCCCC,odorant receptor agonist call,UniProt L7MU75,inactive
Cc1ccc(C(C)C)c(O)c1,odorant receptor agonist call,UniProt L7MU75,inactive
same,odorant receptor agonist call,UniProt L7N210,inactive
same,odorant receptor agonist call,UniProt Q3KPB0,inactive
same,odorant receptor agonist call,UniProt Q3U0P3,inactive
same,odorant receptor agonist call,UniProt Q7TQU8,inactive
CC(C)CN,odorant receptor agonist call,UniProt L7MU75,inactive
Cc1ccc2c(c1)OCC(=O)CO2,odorant receptor agonist call,UniProt L7MU75,inactive
same,odorant receptor agonist call,UniProt L7N210,inactive
same,odorant receptor agonist call,UniProt Q3KPB0,inactive
same,odorant receptor agonist call,UniProt Q3U0P3,inactive
same,odorant receptor agonist call,UniProt Q7TQU8,inactive
Cc1occc1SSc1ccoc1C,odorant receptor agonist call,UniProt L7MU75,inactive
same,odorant receptor agonist call,UniProt L7N210,inactive
same,odorant receptor agonist call,UniProt Q3KPB0,inactive
same,odorant receptor agonist call,UniProt Q3U0P3,inactive
same,odorant receptor agonist call,UniProt Q7TQU8,active
O=c1ccc2ccccc2o1,odorant receptor agonist call,UniProt L7MU75,active
same,odorant receptor agonist call,UniProt L7N1Y8,active
same,odorant receptor agonist call,UniProt L7N210,active
same,odorant receptor agonist call,UniProt Q7TQV4,active
CCC(C)c1nccnc1OC (stereo not given),odorant receptor agonist call,UniProt L7MU75,inactive
same,odorant receptor agonist call,UniProt L7N0P5,active
same,odorant receptor agonist call,UniProt L7N210,inactive
same,odorant receptor agonist call,UniProt Q3KPB0,inactive
same,odorant receptor agonist call,UniProt Q3U0P3,inactive
same,odorant receptor agonist call,UniProt Q7TQU8,inactive
CCc1ncc(C)nc1CC,odorant receptor agonist call,UniProt L7MU75,inactive
same,odorant receptor agonist call,UniProt L7N0P5,active
same,odorant receptor agonist call,UniProt L7N210,inactive
same,odorant receptor agonist call,UniProt Q3KPB0,inactive
same,odorant receptor agonist call,UniProt Q3U0P3,inactive
same,odorant receptor agonist call,UniProt Q7TQU8,inactive
CC(C)=CC1CC(C)CCO1 (stereo not given),odorant receptor agonist call,UniProt L7MU75,inactive
CCCC(=O)OCC,odorant receptor agonist call,UniProt L7MU75,inactive
CCCOC(=O)CCC,odorant receptor agonist call,UniProt L7MU75,inactive
Cc1nccnc1C,odorant receptor agonist call,UniProt L7MU75,inactive
same,odorant receptor agonist call,UniProt L7N0P5,active
CCc1nccnc1CC,odorant receptor agonist call,UniProt L7MU75,inactive
same,odorant receptor agonist call,UniProt L7N0P5,active
same,odorant receptor agonist call,UniProt L7N210,inactive
same,odorant receptor agonist call,UniProt Q3KPB0,inactive
same,odorant receptor agonist call,UniProt Q3U0P3,inactive
same,odorant receptor agonist call,UniProt Q7TQU8,inactive
O=C(Cl)CCCCCCCC(=O)Cl,odorant receptor agonist call,UniProt L7MU75,inactive
CC(C)C12CCC(C)(CC1)O2,odorant receptor agonist call,UniProt L7MU75,inactive
CC(C)=CCCC(C)CC=O (stereo not given),odorant receptor agonist call,UniProt L7MU75,inactive
OCc1ccccc1,odorant receptor agonist call,UniProt L7MU75,inactive
CCC(=O)OC,odorant receptor agonist call,UniProt L7MU75,inactive
CCc1occc(=O)c1O,odorant receptor agonist call,UniProt L7MU75,active
same,odorant receptor agonist call,UniProt L7N210,active
same,odorant receptor agonist call,UniProt Q3KPB0,inactive
same,odorant receptor agonist call,UniProt Q3U0P3,inactive
same,odorant receptor agonist call,UniProt Q7TQU8,inactive
CC=CC(=O)C1=C(C)CCCC1(C)C,odorant receptor agonist call,UniProt L7MU75,inactive
same,odorant receptor agonist call,UniProt L7N210,inactive
same,odorant receptor agonist call,UniProt Q3KPB0,inactive
same,odorant receptor agonist call,UniProt Q3U0P3,inactive
same,odorant receptor agonist call,UniProt Q7TQU8,inactive
CCCCCCCCCC=CC=O,odorant receptor agonist call,UniProt L7MU75,inactive
same,odorant receptor agonist call,UniProt L7N210,inactive
same,odorant receptor agonist call,UniProt Q3KPB0,inactive
same,odorant receptor agonist call,UniProt Q3U0P3,inactive
same,odorant receptor agonist call,UniProt Q7TQU8,inactive
